Data taken from ChEMBL document CHEMBL3739314, “Discovery of Nanomolar Dengue and West Nile Virus Protease Inhibitors Containing a 4-Benzyloxyphenylglycine Residue” (J Med Chem, 2015).
The source made the active and inactive calls. The calls are words filed in the database; no cut-off is given here. Square brackets hold non-standard residues; d marks the D form. Peptide text beside a SMILES is read from it. * marks the point of attachment. dPhg = N[C@@H](C(=O)O)c1ccccc1; Bz = O=C(c1ccccc1)*

Experiments:
[1] = Cytotoxicity against human HuH7 cells infected with West Nile virus assessed as cell viability after 48 hrs by Cell-Titer-Glo luminescent viability assay; format: cell-based, Huh-7
How it was run: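 Huh-7 cells (10^4/well, DMEM + 10% FBS, overnight) were infected with WT WNV (MOI 0.1) alongside compound, each concentration in triplicate. After 48 h at 37 °C, fresh DMEM was added and viability was measured by CellTiter-Glo luminescence. CC50 was determined.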

[2] = Inhibition of West Nile virus NS2B-NS3 protease using 2-Abz-Gly-Leu-Lys-Arg-Gly-Gly-[…]-Tyr-NH2 as substrate preincubated with protein for 15 mins followed by substrate addition measured for 15 mins by FRET assay
How it was run: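 WNV NS2B-NS3 linked construct at 75 nM (40 nM in one case) in pH 9 Tris buffer, preincubated 15 min with eight inhibitor concentrations (ranges 0–1 up to 0–50 μM). Substrate was 50 μM, with FRET readout over 15 min. IC50 was fitted from triplicates.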

dengue virus type 2 [3] = assay: Antiviral activity against Dengue virus serotype-2 infected in African green monkey Vero cells after 7 days by virus yield reduction assay; format: functional, organism-based
[4] = Selectivity index, ratio of CC50 for African green monkey Vero cells to EC50 for Dengue virus serotype-2 infected in African green monkey Vero cells; format: toxicity, cell-based; settings: read-out: Ratio CC50/EC50
West Nile virus [5] = assay: Inhibition of West Nile virus NS2B-NS3 protease using 2-Abz-Gly-Leu-Lys-Arg-Gly-Gly-[…]-Tyr-NH2 as substrate at 50 uM preincubated with protein for 15 mins followed by substrate addition measured for 15 mins by FRET assay
How it was run: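 Linked WNV NS2B-NS3 protease (150 nM) was preincubated 15 min with inhibitor (50 μM final) in 50 mM Tris-HCl pH 9, 10% ethylene glycol, 0.0016% Brij 58. […] Percent inhibition was taken from the slope relative to the no-inhibitor control, in triplicate.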

[6] = Retention time of compound by RP-HPLC analysis; format: physicochemical
[7] = Cytotoxicity against human HuH7 cells infected with Dengue virus serotype-2 assessed as cell viability after 48 hrs by Cell-Titer-Glo luminescent viability assay; format: cell-based, Huh-7
How it was run: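 Huh-7 cells (10^4/well) were seeded in DMEM + 10% FBS overnight, then infected with WT DENV-2 (MOI 1) in the presence of compound, triplicate per concentration. After 48 h at 37 °C, medium was replaced with fresh DMEM and viability was read by CellTiter-Glo luminescence. CC50 was determined.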

[8] = Inhibition of Dengue virus serotype-2 NS2B-NS3 protease using 2-Abz-Nle-Lys-Arg-Arg-Ser-(3-NO2)-Tyr-NH2 as substrate preincubated with protein for 15 mins followed by substrate addition measured for 15 mins by FRET assay; design: species or system dengue virus type 2
How it was run: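 DENV-2 NS2B-NS3 linked construct at 30 nM (15 nM in some cases), same pH 9 Tris buffer, 15 min preincubation and FRET read-out. Eight inhibitor concentrations spanned 0–1, 0–2, 0–6 or 0–50 μM, with substrate at 50 μM. IC50 was fitted from triplicates.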

West Nile virus [9] = assay: Antiviral activity against West Nile virus infected in human HuH7 cells after 3 days by virus yield reduction assay; format: functional, organism-based; settings: Huh-7, 72 h
[10] = biological target: Prothrombin (Homo sapiens) (UniProt P00734); assay: Inhibition of thrombin (unknown origin) using Boc-Val-Pro-Arg-AMC as substrate at 25 uM preincubated with protein for 15 mins followed by substrate addition measured for 10 mins by continuous fluorimetric assay relative to control
Trypsin (Homo sapiens) = Trypsin (Homo sapiens) (UniProt P07477+P07478+P35030); assay: Inhibition of trypsin (unknown origin) using Boc-Val-Pro-Arg-AMC as substrate at 25 uM preincubated with protein for 15 mins followed by substrate addition by continuous fluorimetric assay relative to control
dengue virus type 2 [11] = assay: Inhibition of Dengue virus serotype-2 NS2B-NS3 protease using 2-Abz-Nle-Lys-Arg-Arg-Ser-(3-NO2)-Tyr-NH2 as substrate at 50 uM preincubated with protein for 15 mins followed by substrate addition measured for 15 mins by FRET assay
[12] = Permeability of compound assessed as compound mass retention after 5 hrs by PAMPA; format: ADME
How it was run: (§1)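 Precoated PAMPA plates were equilibrated 1 h at room temperature. Donor wells received 200 μM compound in PBS, in triplicate, and acceptor wells received PBS. After 5 h at room temperature, donor and acceptor concentrations were quantified by RP-HPLC UV at 254 nm against six-point calibration curves (10–200 μM). Pe and mass retention were calculated by literature formulas.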

[13] = Permeability of compound after 5 hrs by PAMPA; format: ADME; settings: read-out: permeability; how it was run: as §1
[14] = Half life in Sprague-Dawley rat liver microsomes incubated for 30 mins by UV-HPLC method; format: ADME
How it was run: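 Pooled male rat liver microsomes (0.2 mg/mL protein) with NADPH (10 mM) in DPBS were preincubated 15 min at 37 °C. Compound (100 μM) was added and incubated at 37 °C; aliquots were taken at 0, 2, 5, 10, 20 and 30 min. Samples were quenched with equal-volume acetonitrile, chilled and centrifuged, and parent remaining was quantified by RP-HPLC UV against reference peak areas. Testosterone served as positive control.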

dengue virus type 2 [15] = assay: Inhibition of Dengue virus serotype-2 NS2B-NS3 protease using 2-Abz-Nle-Lys-Arg-Arg-Ser-(3-NO2)-Tyr-NH2 as substrate preincubated with protein for 15 mins followed by substrate addition measured for 15 mins by FRET assay relative to Bz-Lys-Arg-Phg-NH2
West Nile virus [16] = assay: Inhibition of West Nile virus NS2B-NS3 protease using 2-Abz-Gly-Leu-Lys-Arg-GlyGly-[…]-Tyr-NH2 as substrate preincubated with protein for 15 mins followed by substrate addition measured for 15 mins by FRET assay relative to Bz-Lys-Arg-Phg-NH2
West Nile virus [17] = assay: Inhibition of West Nile virus NS2B-NS3 protease at 0 to 48 uM incubated for 1 hr by tryptophan quenching assay
West Nile virus [18] = assay: Competitive inhibition of West Nile virus NS2B-NS3 protease in presence of aprotinin by fluorescence displacement assay based Cheng-Prusoff plot
dengue virus type 2 [19] = assay: Inhibition of Dengue virus serotype-2 NS2B-NS3 protease at 0 to 48 uM incubated for 1 hr by tryptophan quenching assay
dengue virus type 2 [20] = assay: Competitive inhibition of Dengue virus serotype-2 NS2B-NS3 protease in presence of aprotinin by fluorescence displacement assay based Cheng-Prusoff plot

SMILES	IC50 [2]	EC50 (dengue virus type 2 [3])	inhibition (West Nile virus [5])	Retention_time [6]	IC50 [8]	inhibition [10]	inhibition (Trypsin (Homo sapiens))	inhibition (dengue virus type 2 [11])	CC50 at 48 h [7]	other results
N=C(N)NCCC[C@H](NC(=O)c1cccs1)C(=O)N[C@@H](CCCCN)C(=O)N[C@@H](C(N)=O)c1ccc(OCc2ccc(Cl)c(Cl)c2)cc1	79 nM	4060 nM	98%	3.22 min	79 nM	inactive	inactive		> 100000 nM	CC50 at 48 h [1]: > 100000 nM; selectivity ratio [4]: > 25; EC50 (West Nile virus [9]): 23300 nM
N=C(N)NCCC[C@H](NC(=O)c1ccccc1)C(=O)N[C@@H](CCCCN)C(=O)N[C@@H](C(N)=O)c1ccc(O)cc1			75.1%		2030 nM			98%		
N=C(N)NCCC[C@H](NC(=O)c1cc2sccc2s1)C(=O)N[C@@H](CCCCN)C(=O)N[C@@H](C(N)=O)c1ccc(OCc2c(Cl)cccc2Cl)cc1	785 nM	5330 nM	99.2%	3.28 min	158 nM	inactive	inactive		34300 nM	
N=C(N)NCCC[C@H](NC(=O)c1cccs1)C(=O)N[C@@H](CCCCN)C(=O)N[C@@H](C(N)=O)c1ccc(OCc2ccc(C(F)(F)F)cc2)cc1	117 nM	7060 nM	101%	3.15 min	28 nM	inactive	inactive		> 100000 nM	Ki [2]: 93 nM; Ki [8]: 19 nM
N=C(N)NCCC[C@H](NC(=O)c1ccccc1)C(=O)N[C@@H](CCCCN)C(=O)N[C@H](C(N)=O)c1ccc(O)cc1			79.2%		9700 nM			96.6%		
N=C(N)NCCC[C@H](NC(=O)c1ccccc1)C(=O)N[C@@H](CCCCN)C(=O)N[C@@H](C(N)=O)c1ccc(OCc2ccccc2)cc1	728 nM	7940 nM	101%	2.83 min	367 nM	< 30%	inactive	100%	> 100000 nM	Ki [2]: 536 nM; Ki [8]: 307 nM; fold change (FC) (dengue virus type 2 [15]): 9; fold change (FC) (West Nile virus [16]): 80
NCCCC[C@H](NC(=O)c1ccccc1)C(=O)N[C@@H](C(N)=O)c1ccc(OCc2ccccc2)cc1			11.4%					16.4%		
N=C(N)NCCC[C@H](NC(=O)c1ccccc1)C(=O)N[C@@H](C(N)=O)c1ccc(OCc2ccccc2)cc1			27.5%					31%		
N=C(N)NCCC[C@H](NC(=O)c1ccccc1)C(=O)N[C@@H](CCCCN)C(=O)N[C@H](C(N)=O)c1ccc(OCc2ccccc2)cc1			88%		935 nM			99.9%		
N=C(N)NCCC[C@H](NC(=O)c1nccs1)C(=O)N[C@@H](CCCCN)C(=O)N[C@@H](C(N)=O)c1ccc(OCc2ccc(C(F)(F)F)cc2)cc1	50 nM	20400 nM	100%	3.11 min	18 nM	inactive	inactive		> 100000 nM	CC50 at 48 h [1]: > 100000 nM; Ki [2]: 39 nM; inhibition (West Nile virus [17]): Active; half-life [14]: 0.75 h; inhibition (West Nile virus [18]): Active; Ki [8]: 12 nM; inhibition (dengue virus type 2 [19]): Active; inhibition (dengue virus type 2 [20]): Active; EC50 (West Nile virus [9]): 23400 nM
N=C(N)NCCC[C@H](NC(=O)c1ccc(-c2cccs2)s1)C(=O)N[C@@H](CCCCN)C(=O)N[C@@H](C(N)=O)c1ccc(OCc2ccc(Cl)c(Cl)c2)cc1	365 nM	7600 nM	100%	3.6 min	215 nM	inactive	inactive		40000 nM	permeability [12]: 2.5%; Papp at 5 h [13]: 0.79 ×10⁻⁶ cm/s

Second part, led by results:

IC50 [2]	EC50 (dengue virus type 2 [3])	inhibition (West Nile virus [5])	Retention_time [6]	IC50 [8]	inhibition [10]	inhibition (Trypsin (Homo sapiens))	inhibition (dengue virus type 2 [11])	SMILES	CC50 at 48 h [7]	other results
	7120 nM	91.3%	3.34 min	130 nM	inactive	inactive		CC(C)(C)c1ccc(COc2ccc([C@@H](NC(=O)[C@H](CCCCN)NC(=O)[C@H](CCCNC(=N)N)NC(=O)c3ccc(Cl)s3)C(N)=O)cc2)cc1	> 100000 nM	permeability [12]: 0.44%; Papp at 5 h [13]: 0.33 ×10⁻⁶ cm/s
		64%					23.5%	N=C(N)NCCC[C@@H](NC(=O)[C@@H](CCCCN)NC(=O)c1ccccc1)C(=O)N[C@H](C(N)=O)c1ccc(OCc2ccccc2)cc1		
		19.9%					26.8%	N=C(N)NCCC[C@@H](NC(=O)[C@@H](CCCCN)NC(=O)c1ccccc1)C(=O)N[C@@H](C(N)=O)c1ccc(OCc2ccccc2)cc1		
231 nM	54600 nM	99.3%	2.71 min	68 nM	inactive	inactive		COc1cccc(COc2ccc([C@@H](NC(=O)[C@H](CCCCN)NC(=O)[C@H](CCCNC(=N)N)NC(=O)c3cccs3)C(N)=O)cc2)c1	> 100000 nM	half-life [14]: 1.55 h
		91.7%					77%	N=C(N)NCCC[C@H](NC(=O)[C@H](CCCCN)NC(=O)c1ccccc1)C(=O)N[C@@H](C(N)=O)c1ccc(OCc2ccccc2)cc1		
3780 nM		99%		3790 nM			99.3%	N=C(N)NCCC[C@H](NC(=O)c1ccccc1)C(=O)N[C@@H](CCCCN)C(=O)N[C@@H](C(N)=O)c1ccccc1 (Bz-Arg-Lys-[dPhg]-NH2)		
		71.3%					29.4%	N=C(N)NCCC[C@@H](NC(=O)c1ccccc1)C(=O)N[C@H](CCCCN)C(=O)N[C@H](C(N)=O)c1ccc(OCc2ccccc2)cc1		
604 nM	7060 nM	98.7%	3.47 min	199 nM	inactive	inactive		N=C(N)NCCC[C@H](NC(=O)c1cc2ccccc2s1)C(=O)N[C@@H](CCCCN)C(=O)N[C@@H](C(N)=O)c1ccc(OCc2ccc(C(F)(F)F)cc2)cc1	56800 nM	
